OX1R antag-1 = antagonists of human orexin 1 receptor; O43613; inhibition, % at 5 µM; 330,000 tested, 0.43% active; CHO/OX1R cells, Fluo-8 calcium fluorescence, orexin A;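 active means inhibition above its plate's threshold, mean inhibition of all tested compounds on the plate plus 3 SD, cut at about 37% in these data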
Target sequence (O43613 whole entry, looked up): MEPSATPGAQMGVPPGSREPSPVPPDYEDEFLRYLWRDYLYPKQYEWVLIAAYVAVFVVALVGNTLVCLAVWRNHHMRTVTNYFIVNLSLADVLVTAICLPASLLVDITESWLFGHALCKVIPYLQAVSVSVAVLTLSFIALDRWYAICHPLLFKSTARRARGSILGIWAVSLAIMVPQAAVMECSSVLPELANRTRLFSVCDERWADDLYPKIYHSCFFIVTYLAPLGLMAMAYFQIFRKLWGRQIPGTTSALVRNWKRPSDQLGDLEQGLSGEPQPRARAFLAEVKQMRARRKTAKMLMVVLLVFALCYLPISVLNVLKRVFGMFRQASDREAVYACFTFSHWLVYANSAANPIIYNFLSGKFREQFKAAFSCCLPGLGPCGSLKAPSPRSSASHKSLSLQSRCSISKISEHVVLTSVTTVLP
GPR7 antagonist = antagonists of human GPR7 (neuropeptides B/W receptor 1); P48145; GPR7-expressing cells, fluorescence antagonist assay; inhibition, % at 4.4 µM; 290,000 tested, 1.1% active; in the data active means inhibition above about 16%, passing the limit was not always enough;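 further: cells stimulated with the agonist NPW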
CHO parental Ca = counter-screen: ATP calcium response change in parental CHO cells; parental CHO-K1, ATP-induced calcium, Fluo-8 fluorescence; inhibition, % at 5.6 µM; 330,000 tested, 0.63% active; AID 463079;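 active means inhibition above that plate's mean sample inhibition plus 3 SD, cut at about 26% in these data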
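Test system: untransfected parental CHO cell line. Compound: one dose, 5.6 µM nominal. Detection: intracellular calcium via Fluo-8 no-wash fluorescent dye. Measure: % inhibition. Benchmarks: ATP-challenged DMSO wells low, unchallenged DMSO wells high.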
TAAR1 antagonist = human TAAR1 antagonism. 360,000 tested, 1.5% active. AID 624466. inhibition, % at 3 µM. CHO RD-HGA16 TAAR1, Fluo-8 calcium fluorescence, antagonist;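 active means inhibition above a per-plate cutoff, the mean inhibition of test compounds on that plate plus 3 SD, cut at about 49% in these data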
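Test system – hTAAR1-expressing CHO RD-HGA16 cells, Gα16-coupled · Reagent – β-PEA at EC80 concentration, post-compound challenge · Compound dosing – 3 µM, single point · Timing – 140 s kinetic read after compound, 140 s after agonist · Detection – Fluo-8 intracellular calcium dye fluorescence, real-time kinetic reads · Control set – DMSO and EC80 PEA controls · Repeats – n of 1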
OX1R antag-2 = antagonists of human orexin 1 receptor (OX1R). inhibition, % at 6.6 µM. 330,000 tested, 1.8% active. OX1R-expressing cells, FRET antagonist read-out. O43613; in the data active means inhibition mostly above about 38%, no sharp cut-off; inactive means mostly below about 40%
TAAR1 ag = human TAAR1 agonism; Q96RJ0; 360,000 tested, 0.99% active; CHO RD-HGA16 TAAR1, Fluo-8 calcium fluorescence; vehicle wells 0%, saturating PEA agonist 100%; activation, % at 3 µM;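 active means activation above the mean activation of all test compounds in the run plus 3 SD, cut at about 38% in these data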
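Signal – calcium-sensitive Fluo-8 signal, excitation 470-495, emission 515-575 nm · System – RD-HGA16 (CHO) cells co-expressing Gα16 and hTAAR1 · Incubation – 17-24 h seeding, 75 min 37 °C dye, 30 min RT · Compound dosing – 3 µM single concentration · Repeats – no replicates (n 1)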
OX1R HTRF conf = OX1R (human) antagonism, HTRF confirmed. OX1R-expressing cells, HTRF antagonist assay. 1,800 tested, 49% active. inhibition, % at 6.6 µM. shares compounds with OX1R antag-2; in the data active means inhibition above about 55%;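 further: CHO cells expressing OX1R stimulated with orexin A at about EC80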
CHO-K1 HTRF = counter-screen for OX1R antagonists: effect in parental CHO-K1 cells. inhibition, % at 6.6 µM. AID 493232. HTRF counterscreen. 1,800 tested, 48% active. shares compounds with OX1R antag-2; in the data active means inhibition above about 17%
Large screens that a line does not name were inactive (follow-up assays come after a bar, where shown). Only some compounds are listed: those with a hit (about 4.5% of all), similar ones and a draw of the others.

O=S(=O)(/C=C/C=C/S(=O)(=O)c1ccccc1)c1ccccc1	none (no result: OX1R antag-1, GPR7 antagonist, CHO parental Ca, OX1R antag-2)
CCN(CC)C(=O)CSc1nnc(-c2c[nH]c3ccccc23)o1	OX1R antag-2 78.2 | OX1R HTRF conf inactive | CHO-K1 HTRF inactive
N#Cc1nc(COc2ccccc2)oc1N1CCCC1	none
CCCS(=O)(=O)N1CCC(C(=O)Oc2ccc(OC)cc2)CC1	none
COC(=O)/C=C1\SC(=Nc2ccc(Cl)c(Cl)c2)NC1=O	none
CCOc1cccc(C=NNc2nc(=O)cc(C(=O)OC)s2)c1O	none (no result: OX1R antag-1, GPR7 antagonist, CHO parental Ca, OX1R antag-2)
CC(C)(C)C(=O)N1CCN(c2ccc(NC(=O)c3ccc([N+](=O)[O-])o3)cc2)CC1	OX1R antag-2 78 | OX1R HTRF conf inactive | CHO-K1 HTRF inactive
O=S(=O)(Nc1c(O)ccc2ccccc12)c1cccc2ccccc12	OX1R antag-2 80 (no result: GPR7 antagonist, TAAR1 antagonist, TAAR1 ag) | OX1R HTRF conf 78 | CHO-K1 HTRF inactive
NC(=O)c1ccccc1OCc1cccc2ccccc12	none
O=[N+]([O-])c1ccc(S(=O)(=O)NCC2CC3CCC2C3)cc1 (stereo not drawn)	none
CCCn1cnc2cc(NC(=O)c3ccco3)ccc21	OX1R antag-2 94 | OX1R HTRF conf inactive | CHO-K1 HTRF inactive
Cc1ccc(N(C(=O)c2csnn2)C(C(=O)NC2CCCC2)c2ccccn2)c(C)c1 (stereo not drawn)	none
CCOC(=O)c1cc(-c2ccc(Cl)cc2)nc2c1c(C)nn2CCC#N	none
Nc1nccc(/C=C/c2c(F)cccc2Cl)n1	none
COC(=O)C1(S(=O)(=O)c2cccc3nsnc23)CC1	OX1R antag-2 105.6 | OX1R HTRF conf inactive | CHO-K1 HTRF 36.1
CCCCCc1ccc2cc(C#N)ccc2n1	none (no result: OX1R antag-1, GPR7 antagonist, CHO parental Ca, OX1R antag-2)
CN1CCN(C2=C(NS(=O)(=O)c3ccccc3)C(=O)c3ccccc3C2=O)CC1	OX1R antag-2 96 (no result: TAAR1 antagonist, TAAR1 ag) | OX1R HTRF conf 74 | CHO-K1 HTRF 90
Brc1cc2ccccc2[n+](Cc2ccccc2)c1	OX1R antag-2 102 (no result: GPR7 antagonist) | OX1R HTRF conf inactive | CHO-K1 HTRF 62
COc1ccc(-c2csc(Nc3ncccc3C)n2)cc1OC	OX1R antag-2 84.0 | OX1R HTRF conf 72.6 | CHO-K1 HTRF inactive
COC(=O)c1cc(C(=O)OCC(=O)N(C)C2CCS(=O)(=O)C2)cc([N+](=O)[O-])c1 (stereo not drawn)	OX1R antag-2 120 | OX1R HTRF conf 88 | CHO-K1 HTRF 70
CC(C)(C)C(=O)Nc1sc2c(c1C#N)CCN(Cc1ccccc1)C2	none
O=c1cc(/C=C/c2c(F)cccc2Cl)[nH]c2ccccc12	OX1R antag-2 90.1 | OX1R HTRF conf 90.0 | CHO-K1 HTRF inactive
COc1cc(/C=N/NC(=O)c2sc(N)c(C#N)c2C)cc(Br)c1O	OX1R antag-2 82 | OX1R HTRF conf inactive | CHO-K1 HTRF inactive
Cn1c(SCC(=O)NCc2ccc3c(c2)OCO3)nnc1-c1cccs1	none
Nc1c(Cl)ncnc1N/N=C/c1cccnc1	OX1R antag-2 84 | OX1R HTRF conf inactive | CHO-K1 HTRF 31
CC(=O)Oc1ccc(NC(=O)Cc2ccccc2)cc1	none
Cc1c(C)c2c(OCC(=O)O)cc3c(c2oc1=O)CCC(C)(C)O3	none
COCCNC(=O)C(c1ccc(F)cc1)N(Cc1ccco1)C(=O)CCC(=O)Nc1ccccn1 (stereo not drawn)	none
O=c1c2ccccc2sn1-c1ccc(S(=O)(=O)N2CCCC2)cc1	none
CCn1c(=O)c(C(C)=O)nc2ccccc21	OX1R antag-2 99.7 | OX1R HTRF conf inactive | CHO-K1 HTRF inactive
CCN1CCN(C2=C(NS(=O)(=O)c3ccc(Br)cc3)C(=O)c3ccccc3C2=O)CC1	OX1R antag-2 95 | OX1R HTRF conf 70 | CHO-K1 HTRF 88
COC(=O)C(C(C)C)N(Cc1cc(OC)cc(OC)c1)S(=O)(=O)CCl (stereo not drawn)	none (no result: GPR7 antagonist)
